# High-throughput results from PubChem.
# thrombin 1536: human alpha-thrombin inhibitors, primary screen, counter-screen for coagulation protease inhibitor project, biochemical, 1536-well, fluorogenic AMC substrate; inhibition, % at 5 µM; AID 1046, 2008; 220,000 compounds, 0.26% hits; Boc-VPR-AMC fluorogenic substrate cleavage;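 active = inhibition at or above 40%; inactive = inhibition below 40%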;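 also: 0% = enzyme with no compound and 100% = wells without enzyme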
#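 Material: human alpha-thrombin protein. Incubation: reaction at ambient temperature. Technique: fluorescence of released AMC, ex 355 nm, em 460 nm. Control set: no-compound enzyme wells and no-enzyme blanks. Also added: Boc-VPR-AMC substrate, 15 µM final. Buffer or medium: pH 7.5 Tris (50 mM) with NaCl 150 mM, Tween 20 0.05%.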
# KLK5 inh: human KLK5 protease inhibitors, primary screen, biochemical, 1536-well; recombinant hK5, fluorogenic AMC substrate cleavage; AID 873, 2007; 210,000 compounds, 0.59% hits; inhibition, % at 5 µM; Kallikrein-5 (Homo sapiens), Q9Y337;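 active = inhibition of 40% or more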;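 also: 0% = enzyme controls without compound and 100% = no-enzyme blanks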
# Target sequence (Q9Y337 67-293 limits assumed): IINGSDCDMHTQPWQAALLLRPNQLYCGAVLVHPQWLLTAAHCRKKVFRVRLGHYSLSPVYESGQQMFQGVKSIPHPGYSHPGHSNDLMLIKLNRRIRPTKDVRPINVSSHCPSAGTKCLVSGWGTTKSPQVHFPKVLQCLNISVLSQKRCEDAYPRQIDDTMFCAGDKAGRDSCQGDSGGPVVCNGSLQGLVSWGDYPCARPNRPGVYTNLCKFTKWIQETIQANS
# m-calpain inh: inhibitors of pig calpain II, primary screen, biochemical, fluorogenic peptide substrate, 1536-well. AID 1236, 2008. inhibition, % at 16 µM. 220,000 compounds, 0.37% hits. purified calpain II, 30 min;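 active = inhibition above about 50%, limit read from the data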
# FXIa inh: human FXIa protease inhibitors, primary screen, biochemical, 1536-well | Coagulation factor XI (Homo sapiens), P03951 | purified FXIa, Boc-Glu-Ala-Arg-AMC fluorogenic substrate | inhibition, % at 5 µM | 220,000 compounds, 0.14% hits | AID 798, 2007;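 active = inhibition of at least 40%; inactive = inhibition below 40%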;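 also: fluorescence of freed AMC excited at 355 nm; 0% = enzyme without compound and 100% = no enzyme blank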
# FXIIa inh: human FXIIa protease inhibitors, primary screen, biochemical, 1536-well; purified FXIIa, Boc-QGR-AMC fluorogenic substrate, 2 h; 220,000 compounds, 0.3% hits; inhibition, % at 5 µM; Coagulation factor XII (Homo sapiens), P00748; in the data active = inhibition above about 40%;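 also: 0% = enzyme with no compound and 100% = blank without enzyme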
# The depositor's hits bear a star; x = no result shown; ! = not active in a repeat. This is a sample that favours compounds with a hit; in the whole collection about 1.4% have one here.
SMILES,thrombin 1536,KLK5 inh,m-calpain inh,FXIa inh,FXIIa inh
CCCC(C)C1C(C#N)=C(N)Oc2c1c(=O)oc1ccccc21 (stereo not drawn),10,68*,8,16,26
C[C@]12CCC(=O)C=C1CCC1C2CC[C@@]2(C)C1CC[C@@]2(O)CC#N (stereo partly drawn),16,62*,24,9,17
Cc1cc(C)n2nc(C)[n+](C)c2n1,-2,1,33,-12,-5
Cc1cc2c(C(C)C)c(O)c(O)c(C=O)c2c(O)c1-c1c(C)cc2c(C(C)C)c(O)c(O)c(C=O)c2c1O,5,-168,55*!,21,30
Cc1ccsc1C(=O)C1CCCN(Cc2cccn2-c2ccccn2)C1 (stereo not drawn),-2,2,11,0,9
CCOc1ccc(-n2c(-c3ccoc3)nc3ccccc3c2=O)cc1,5,-31,16,2,10
C=COCCn1c(C)c(C(C)=O)c2cc(O)ccc21,-11,-1,-42,-4,7
O=C(c1cn(Cc2ccccc2)c2ccccc12)N1CCCCC1,0,7,15,0,7
CN(C)C(=O)CSc1nnc([C@@H](N)Cc2ccccc2)o1,61*,23,4,13,61*
COc1ccc(C(=O)C(Cc2ccccc2)N(C)C)cc1 (stereo not drawn),1,-9,18,2,16
CCNc1cc(N2CCNCC2)ccc1[N+](=O)[O-],34,28,18,68*,28
COc1ccc2[nH]c(C)c(CCNCc3cc(OC)c(OC)c(OC)c3)c2c1,-2,5,-32,-1,11
CCC1C(c2ccccc2)NC(c2ccccc2)CC1(O)c1ccc(F)cc1 (stereo not drawn),-4,2,-2,0,8
CCc1ccccc1N1C(=O)CC(=O)NC1=O,46*,34,11,42*,29
COc1ccc2[nH]c(C)c(CCN3CCC(=O)C(C)C3C)c2c1 (stereo not drawn),-8,-4,60*,8,15
CN(C)CP(=O)(Nc1ccccc1)N(C)C (stereo not drawn),27,67*,6,5,19
CCOC(=O)C1(c2ccccc2)CCN(Cc2cccc(C(=O)O)c2)CC1,20,44*,1,12,19
O=C1CSC2(CN3CCC2CC3)N1 (stereo not drawn),0,-21,-31,-11,7
CC1CCCC(C)N1/N=C/c1c[nH]c2ccc(Br)cc12 (stereo not drawn),18,45*,18,1,19
CCC(=NCC1CCCO1)c1c(O)n(-c2ccccc2)c(=O)[nH]c1=O (stereo not drawn),15,61*,16,18,18
C[N+](C)(C)Cc1ccccc1,3,-8,13,15,8
Cn1c(O)c(C=NCCCNC2CCCCC2)c(=O)n(C)c1=O,-4,0,3,2,6
N=c1n(CCO)c2ccccc2n1Cc1ccccc1,67*,30,3,14,17
CN(CC1COc2ccccc2O1)c1nc(-c2cccnc2)nc2ccccc12 (stereo not drawn),17,53*,8,11,10
NNC(=O)CN1C(=O)CN=C(c2ccccc2)c2cc(Br)ccc21,33,27,6,19,44*
SMILES,thrombin 1536,KLK5 inh,m-calpain inh,FXIa inh,FXIIa inh
O=C(N/N=C1/CN2CCC1CC2)c1cc2ccccc2cc1O,1,-12,-31,2,13
CC(=O)N1CCN(c2ccc(N=Cc3c(O)n(-c4ccc(Cl)cc4)c(=O)[nH]c3=O)cc2)CC1,10,59*,6,9,15
CC/C(=C\C=C\[C@@H]1C=C[C@@H]2CCC[C@H]2[C@@H]1C(=O)c1ccc[nH]1)[C@@H]1O[C@@H]([C@@H](C)C(=O)O)CC[C@@H]1C,-1,-4,14,9,14
CCOc1ccc(-c2c(C)n(-c3ccc(OCC)cc3)c3[n+]2CCCCC3)cc1,6,36,20,51*,46*
O=c1[nH]c(=O)n(Cc2ccccc2)c(O)c1C=Nc1ccc(CN2CCOCC2)cc1,-5,2,13,-6,-1
CCN(CC)CCN=Cc1c(O)n(Cc2ccco2)c(=O)[nH]c1=O,-9,-5,9,-1,4
Cc1ccccc1NC(=O)CCl,50*,-5,-12,1,13
COc1ccc(OCC(=O)N2CCN(C/C=C/c3ccccc3)CC2)cc1,82*,26,19,38,x
N=C1SCC(=O)N1Cc1ccccc1,-5,-12,19,-7,0
CCOC(=O)C1(c2ccccc2)CCN(CC(=O)Nc2cccc3ccccc23)CC1,2,-22,19,21,11
O=c1[nH]c(=O)n(Cc2ccco2)c(O)c1C=NCc1ccco1,14,44*,-3,16,1
CCN(CC)c1ccc(N=Cc2c(O)n(-c3ccc(Cl)cc3)c(=O)[nH]c2=O)cc1,-1,3,-17,6,18
O=P(Nc1cccc(Cl)c1)(Oc1ccccc1)Oc1ccccc1,-6,-5,60*,-3,1
O=C(Nc1cccc(C(F)(F)F)c1)c1cccn(Cc2ccc3c(c2)OC(F)(F)O3)c1=O,-9,-9,52*,-2,16
COc1cccc(NP(=O)(Oc2ccccc2)Oc2ccccc2)c1,-6,-8,26,4,14
CC(=O)c1c(C)n(CCCOC(C)C)c2ccc(O)cc12,37,43*,10,3,-9
COc1cc(-n2c(=S)[nH]c3ccccc3c2=O)c(Cl)cc1Cl,1,-14,8,2,4
CCOC(=O)C(NC(C)=O)C(OC(C)=O)c1cccc(N(CCCl)CCCl)c1 (stereo not drawn),3,-11,-8,7,14
O=P(C(=Nc1ccc(Cl)cc1)N1CCOCC1)(N1CCOCC1)N1CCOCC1,28,42*,23,15,20
Cc1nc(CCl)cc(=O)[nH]1,-3,-2,15,-4,5
COc1cc(/C=N/NP(=S)(c2ccccc2)c2ccccc2)ccc1O,-6,-21,53*,2,-3
CN(C)C(Cc1ccccc1)C(=O)c1ccc(-c2ccccc2)cc1 (stereo not drawn),17,98*,6,11,13
O=C(COc1ccc(Cl)cc1)N1CCN(C/C=C/c2ccccc2)CC1,-2,3,-9,7,9
Cc1ccccc1N1C(=O)CC(=O)NC1=O,2,-1,5,14,20
CC(C)Oc1cc(-n2c(=S)[nH]c3ccccc3c2=O)c(Cl)cc1Cl,4,-54,63*,4,12
CCOC(=O)C1=CC(=C2C(=O)N(CC)C(=S)N(CC)C2=O)c2ccccc2O1,1,-12,-15,-4,7
